# Most compounds without a hit are left out; they make up all but 2.1% or so of the library.
# Runt-CBFb FRET – blocks binding of human RUNX1 Runt domain to CBFb | Q01196+Q13951 | Cerulean-Runt/Venus-CBFb FRET ratio 530/480, 1 h | inhibition, % at 20 µM | actives 0.46% (n = 220,000);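 active = inhibition over about 50% at 20 µM in the single-dose screen, limit read from the data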;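 note: 0% = DMSO wells and 100% = excess unlabeled CBFb competitor control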
#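 System: Cerulean-labeled Runt domain protein | Quantity: 100 nM of each labeled protein | Schedule: 1 h compound exposure, room temperature | Detection: Fluorescence energy transfer, 422 nm excitation, 530/480 nm emission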
# KLK7 zymogen act – activates the human kallikrein-7 zymogen. purified proKLK7, EDANS-DABCYL substrate fluorescence; 100% is mature enzyme control, 0% vehicle. P49862. actives 0.9% (n = 370,000). activation, % at 7 µM;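 active = activation above the mean of all tested compounds plus 3 SD, computed per campaign excluding outliers beyond control limits, cut at about 13% in these data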
# Target sequence (P49862 whole entry, looked up): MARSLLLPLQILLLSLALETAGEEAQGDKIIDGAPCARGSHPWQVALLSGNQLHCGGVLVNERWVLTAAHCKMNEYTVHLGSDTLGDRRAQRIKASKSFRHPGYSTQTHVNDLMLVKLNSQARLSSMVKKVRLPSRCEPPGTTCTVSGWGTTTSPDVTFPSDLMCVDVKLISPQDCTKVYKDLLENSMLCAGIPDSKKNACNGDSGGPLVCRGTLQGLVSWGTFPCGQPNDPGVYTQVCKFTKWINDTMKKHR
# MEX-5 binding – C. elegans MEX-5 TCR-2 RNA binding activity. activity score (negative = inhibition of binding), % at 10 µM. MEX-5/FITC-TCR2 RNA binding, fluorescence polarization; stronger effect = lower value. Q9XUB2. actives 0.38% (n = 300,000);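 active = inhibition past about -25% in most replicates, and total fluorescence under double the plate's negative control median, limit read from the data; inconclusive = replicates evenly split on the limit, or fluorescence at least double controls; inactive = too little inhibition in most replicates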;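 note: 0% = DMSO and -100% = 5 µM competing unlabeled TCR2 RNA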
# RanGTP-Impb inh – disruptors of Ran-importin-beta complex formation – biochemical, FRET, CFP-Ran, YFP-importin-beta, homogeneous, primary screen. actives 1.1% (n = 300,000). inhibition, % (concentration not given with the values). cell-free CFP-Ran/YFP-importin-beta FRET ratio;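 active = more than half of the replicate wells show a fall in the fluorescence ratio signal beyond about 16%, limit read from the data, passing the limit was not always enough; inconclusive = exactly half of the replicate wells pass the set limit; inactive = fewer than half of replicates pass the limit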;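 note: 0% = DMSO wells and 100% = Ran loaded with GDP instead of GTP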
# Runt-SMMHC FRET – blocks binding of human RUNX1 Runt domain to CBFb-SMMHC. Q01196+Q13951. Cerulean-Runt/Venus-CBFb-SMMHC FRET ratio 530/480, 1 h. inhibition, % at 20 µM. actives 0.74% (n = 220,000);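 active = mean inhibition across duplicate retests at 20 µM reaching about 50%, limit read from the data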;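 note: 0% = DMSO wells and 100% = wells with excess untagged CBFb-SMMHC; inhibitors lower the FRET ratio by blocking Runt binding to CBFb-SMMHC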
# KLK7 act conf – proKLK7 activation, confirmation | shares compounds with KLK7 zymogen act | purified proKLK7, EDANS-DABCYL substrate fluorescence; scaled: vehicle 0, mature enzyme 100 | activation, % at 7 µM | actives 68% (n = 3,200) | AID 686949;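 active = activation, as change over the incubation, above the mean of all tested compounds plus 3 SD, cut at about 13% in these data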
# EDANS interfere – counter-screen for kallikrein-7 activators: EDANS-DABCYL optical interference | AID 686952 | shares compounds with KLK7 zymogen act | EDANS-DABCYL substrate fluorescence interference, no enzyme, 4 h; solvent 0%, active enzyme control 100% | activation, % at 7 µM | actives 80% (n = 3,200);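 active = activation above the all-compound mean plus 3 SD, ignoring values outside control-based bounds, cut at about 4.8% in these data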;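 note: value is the 4 h activation minus the activation read at time zero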
# * marks the source's active call; other numbers are inactive results; ? = inconclusive; . = no result given.
SMILES,Runt-CBFb FRET,KLK7 zymogen act,MEX-5 binding,RanGTP-Impb inh,Runt-SMMHC FRET,KLK7 act conf,EDANS interfere
OC(c1ccc(F)c(F)c1)c1nc(-c2cccc(F)c2)cs1 (centres undefined),.,1,.,.,.,.,.
COc1ccc2[nH]c(C)c(C(=O)CN3CCOCC3)c2c1,0,0,-2,4,-9,.,.
CCOC(=O)C1=C(C(C)=O)C(c2cccnc2)C(C#N)=C(N)O1 (centres undefined),-2,-1,-6,-2,-8,.,.
CC1CCCN(CCCNC(=O)c2cc3c(s2)-c2ccccc2OC3)C1 (centres undefined),.,43*,-3,5,.,63*,78*
O=C(CSc1nnnn1-c1ccc(C(=O)O)cc1)NC1CCCCC1,.,1,3,2,.,.,.
Cc1cc(Cl)ccc1C(O)c1ncc(-c2ccc(Cl)cc2)[nH]1 (centres undefined),.,0,.,.,.,.,.
O=C(CSCC(=O)NC1CCCC1)Nc1ccccc1,-1,0,2,5,1,.,.
CN1CCN(Cc2c(O)ccc3c(-c4ccccc4)cc(=O)oc23)CC1,-16,17*,-1,-2,118,5,4
CCOC(=O)CC(=O)CSc1nc(-c2cccnc2)cc(C)c1C#N,-5,34*,-1,-8,-11,116*,123*
COc1ccccc1N1CCN(C(c2cccs2)C(C)NC(=O)c2ccncc2)CC1 (centres undefined),0,296*,0,-3,0,0,1
C/C(=N\NC(=O)c1ccc([N+](=O)[O-])cc1)c1c(O)cc(C)oc1=O,0,0,0,2,2,.,.
c1csc(CNc2nc(Oc3ccncc3)c3sccc3n2)c1,.,17*,.,.,.,5,12*
O=C(CC(SCCO)c1ccc2c(c1)OCO2)c1cccs1 (centres undefined),-6,14*,-4,-3,-5,26*,27*
CC(=O)Nc1oc(-c2cccc3ccccc23)nc1C#N,.,78*,.,.,.,72*,72*
CCCCc1cc(=O)oc2cc(C)cc(OC(C)C(=O)NCC3CCC(C(=O)O)CC3)c12 (centres undefined),.,5,-1,-2,.,.,.
CC(C)NC(=O)N(C)C[C@H]1Oc2c(NC(=O)c3ccc(-c4nccs4)cc3)cccc2C(=O)N([C@@H](C)CO)C[C@H]1C,.,3,.,.,.,.,.
COc1ccc(/C=N/NC(=O)c2ccncc2)c(OC)c1,.,-2,2,-5,.,.,.
CCN(CC)CCNC(=O)c1cc2c(=O)n(CC)c3ccccc3c2s1,.,38*,1,-4,.,5,4
O=C(c1ccc2c3c(cccc13)CC2)C1CCCN(Cc2ccncc2)C1 (centres undefined),-2,0,-3,4,0,.,.
CCN(CC)C(=O)COC(=O)c1cc(-c2ccc(OC)cc2)nc2ccccc12,-5,0,0,0,-6,.,.
CNC(=O)c1cc2c(cn1)[nH]c1ccccc12,.,32*,-1,-1,.,7,4.4*
Cc1ccc2ccccc2c1C(O)c1ncc(-c2ccccc2F)[nH]1 (centres undefined),.,1,.,.,.,.,.
O=C1c2[nH]c3ccccc3c2CC1N1C(=O)c2ccccc2C1=O (centres undefined),.,30*,.,.,.,19*,18*
CCOC(=O)c1[nH]c2ccc(OC)cc2c1NC(=O)CCN1CCC(C)CC1,-13,21*,1,7,2,9,6.8*
CCOC(=O)C1CCCN(c2cc(=O)n(Cc3ccc(F)cc3)c(=O)[nH]2)C1 (centres undefined),-2,0,-2,12,-2,.,.
Cc1c2ccncc2cc2c1[nH]c1ccccc12,.,3,.,.,.,.,.
CN(C)c1c(-c2ccccc2)cc(-c2ccccc2)[nH]c1=O,-4,16*,0,0,-26,2,4.9*

# Screening results: PubChem BioAssay, several laboratories
